# thrombin 1536 – thrombin (human) inhibition | P00734 | actives 0.26% (n = 220,000) | inhibition, % at 5 µM | AID 1046 | alpha-thrombin, Boc-VPR-AMC fluorogenic substrate cleavage;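 active = inhibition at or above 40%; inactive = inhibition below 40%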
#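 System: human alpha-thrombin protein; Compound dosing: one concentration per compound, 5 µM, with 0.2% DMSO; Timing: reaction at room temperature; Technique: AMC fluorescence, 355/460 nm; Controls: enzyme without compound as high, wells lacking enzyme as low.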
# EP2 modulator – EP2 receptor (human) modulation. P43116. EP2-expressing cells, cAMP HTRF FRET, PGE2 co-stimulation. induction, % at 25 µM. actives 0.83% (n = 260,000). AID 940;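 active = compounds whose cAMP rise, as percent of the full-agonist control response, exceeds 60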;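 note: rat C6 glioma line stably carrying human EP2 under a CMV promoter; the protocol text gives 20 µM as final concentration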
# PGE2 EP2 inh – inhibitors of human EP2 prostaglandin E2 receptor. P43116. C6 glioma cells expressing human EP2, cAMP TR-FRET; cells stimulated with saturating PGE2. inhibition, % at 25 µM. actives 0.52% (n = 260,000);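 active = percent inhibition above 40 after rounding to a whole number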;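 note: rat C6 glioma host cells with rolipram phosphodiesterase inhibitor present; the protocol text gives 20 µM as final concentration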
# FXIIa inh 1536 – blocks human coagulation factor XIIa protease activity. P00748. purified FXIIa, Boc-QGR-AMC fluorogenic substrate, 2 h. inhibition, % at 5 µM. actives 0.3% (n = 220,000); in the data active = inhibition above about 40%
# Target sequence (P00748 20-372 limits assumed): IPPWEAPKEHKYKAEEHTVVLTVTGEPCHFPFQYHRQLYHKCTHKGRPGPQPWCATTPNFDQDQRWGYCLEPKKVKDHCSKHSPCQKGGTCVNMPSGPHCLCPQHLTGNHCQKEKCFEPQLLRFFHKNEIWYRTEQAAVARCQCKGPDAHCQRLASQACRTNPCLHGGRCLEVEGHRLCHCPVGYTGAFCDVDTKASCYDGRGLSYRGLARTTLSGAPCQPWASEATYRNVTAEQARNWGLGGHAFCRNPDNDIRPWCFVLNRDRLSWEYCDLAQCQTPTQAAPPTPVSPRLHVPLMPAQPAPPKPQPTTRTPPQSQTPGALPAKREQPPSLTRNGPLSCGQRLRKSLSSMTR
# Target sequence (P00748 373-615 limits assumed): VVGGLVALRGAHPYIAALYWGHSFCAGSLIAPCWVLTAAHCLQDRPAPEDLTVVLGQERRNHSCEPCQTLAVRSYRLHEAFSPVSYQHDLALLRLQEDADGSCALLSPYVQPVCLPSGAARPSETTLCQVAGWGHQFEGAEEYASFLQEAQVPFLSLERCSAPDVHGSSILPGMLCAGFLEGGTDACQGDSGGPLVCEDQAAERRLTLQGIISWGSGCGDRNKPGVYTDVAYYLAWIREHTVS
# FXIa inh 1536 – inhibitors of human coagulation factor XIa; P03951; purified FXIa, Boc-Glu-Ala-Arg-AMC fluorogenic substrate; inhibition, % at 5 µM; actives 0.14% (n = 220,000);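 active = inhibition of at least 40%; inactive = inhibition below 40%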;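 note: fluorescence of freed AMC excited at 355 nm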
# KLK5 inh – inhibitors of human kallikrein 5 | inhibition, % at 5 µM | Q9Y337 | recombinant hK5, fluorogenic AMC substrate cleavage | actives 0.59% (n = 210,000) | AID 873;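 active = inhibition of 40% or more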
# A number is an active result; . = inactive; / = no result shown; ! = a repeat was not active. Compounds with a hit are over-represented: about 2.1% of the library has one in this group of screens.
SMILES,thrombin 1536,EP2 modulator,PGE2 EP2 inh,FXIIa inh 1536,FXIa inh 1536,KLK5 inh
CCOc1cc(C2C(C(=O)OC)=C(C)NC3=C2C(=O)c2ccccc23)ccc1OCc1ccc(F)cc1 (stereo not given),/,.,.,/,/,/
Cc1cc(C(F)(F)F)c2c(NCc3cccs3)n[nH]c2n1,/,.,/,/,/,/
COc1ccc(NC(=S)Nc2ccc3cn[nH]c3c2)cc1,49.0,.,.,.,.,.
COC(=O)C[C@H]1C(C)(C)C(OC(C)=O)[C@]2(O)C=C3C(CC[C@]4(C)C3CC(=O)O[C@H]4c3ccoc3)C1(C)C2=O (stereo not given in full),/,.,.,/,/,/
O=[N+]([O-])c1cncc([N+](=O)[O-])c1Nc1ccccc1Cl,.,.,.,44.1,.,.
CCCC(c1nnnn1C1CCCC1)N(Cc1ccco1)Cc1cc2cccc(C)c2[nH]c1=O (stereo not given),/,.,.,/,/,/
COc1ccc(NC(=O)Cn2nnc(-c3cc(Cl)ccc3-n3cnnn3)n2)cc1,/,.,.,/,/,/
COc1ccccc1-c1cc(C(=O)NCc2ccco2)no1,.,.,.,.,.,48.3
Cc1cccnc1C1(O)CCN(C(=O)c2ccc(Cn3cccn3)o2)CC1,/,.,/,/,/,/
Cc1c(NC(=O)c2ccc(Br)o2)cccc1C(=O)O,.,.,.,45.3,.,.
COc1ccc2c(c1)S/C(=C\C(=O)c1ccncc1)N2C,.,.,.,.,.,.
Clc1ccc(Oc2ncnc3oc(-c4ccccc4)cc23)cc1,.,.,.,.,.,.
N/C(=N\OC(=O)c1ccc(Cl)c([N+](=O)[O-])c1)c1ccccn1,.,.,.,98,.,.
Cn1c(SCC(=O)Nc2ccccc2F)nnc1-c1ccncc1,/,.,.,/,/,/
COc1ccc(C(=O)N/N=C/c2ccc(OC(=O)c3ccccc3)cc2)cc1,.,.,.,.,.,.
O=C(Oc1ccc2c(=O)c(Cl)coc2c1)c1ccncc1,.,.,.,41.3,42.5,.
O=C(COc1ncnc2ccccc12)NC1CCN(Cc2cccc(F)c2)CC1,/,.,.,/,/,/
Cc1nc(NCCc2ccccc2F)c(C#N)c(C)c1[N+](=O)[O-],45.9,.,.,.,.,.
O=C(CCCCl)Nc1ncc(Cc2ccccc2Cl)s1,/,.,.,/,/,/
Clc1ccc(-c2ccc(SCc3ccccn3)nn2)cc1,.,.,.,.,.,43
CCN(CC)S(=O)(=O)c1cccc(-c2nnc(SC(C)C(=O)NCCC3=CCCCC3)o2)c1 (stereo not given),.,.,.,.,.,.
CCOC(=O)Cc1csc(NC(=O)c2sc3nc4ccc(CC)cc4cc3c2N)n1,.,.,.,.,43,91
CCOc1ccc(-c2nc(C#N)c(NCC(C)C)o2)cc1,.,.,.,.,.,150.8
COc1ccc(C(=O)[C@H]2CCCN(C(=O)c3cc(-c4cccs4)[nH]n3)C2)cc1,/,.,.,/,/,/
O=C1NCC(COCc2ccco2)O1 (stereo not given),103,.,.,.,.,.
SMILES,thrombin 1536,EP2 modulator,PGE2 EP2 inh,FXIIa inh 1536,FXIa inh 1536,KLK5 inh
Cc1nonc1OCCN1CCN(c2cnn(-c3ccccc3)c(=O)c2Cl)CC1,/,.,.,/,/,/
COc1ccc(OCC(=O)Nc2ccccc2-c2ccccc2)cc1,.,.,.,.,.,.
Cc1cc(C)c2[nH]c(=O)c(CN(Cc3ccco3)C(c3nnnn3C(C)(C)C)C(C)C)cc2c1 (stereo not given),/,70,.,/,/,/
Cc1cccc(C2(O)CCN(CC(O)c3ccc(C)c(C)c3)CC2)c1 (stereo not given),/,.,.,/,/,/
CCc1c(C)sc2ncn(C3CCN(C(=O)Cc4ccsc4)CC3)c(=O)c12,/,.,.,/,/,/
COc1ccc2c(c1)OC1(CCN(CC(O)c3ccc4ccccc4c3)CC1)CC2O (stereo not given),/,.,.,/,/,/
Cc1nn(C)c(C)c1/C=C(/C(=O)C(C)C)n1cncn1,.,.,.,.,41.6,40.0
Cc1ccc(CN(C)C(=O)CC2C(=O)NCCN2CC2CCCCC2)cc1 (stereo not given),.,.,.,.,.,/
Cc1ccc(S(=O)(=O)CC(c2ccccc2)N2CCCCC2)cc1 (stereo not given),.,.,.,/,.,.
COc1ccc(C(=O)NC(=S)Nc2ccc3c(c2)Cc2ccccc2-3)cc1,.,.,.,.,.,.
COc1cccc(C2CC(c3cccc(NS(C)(=O)=O)c3)=NN2C(C)=O)c1OC (stereo not given),/,.,.,/,/,/
COc1ccc(CC2CCOC2=O)cc1 (stereo not given),.,.,.,.,.,.
CCc1nc(NC2CCCCC2)c(C#N)c2c1COC(C)(C)C2,.,62,.,.,.,.
CCCCNC(=O)Cn1cnc2ccc(S(=O)(=O)N3CCC(C)CC3)cc2c1=O,.,.,.,.,.,/
CSc1nc(Oc2ccc(Cl)cc2)c2sccc2n1,.,63.6,.,.,.,.
N#C[C@H](c1ccccc1)N1CCCN([C@@H](C#N)c2ccccc2)C1c1ccccc1O (stereo not given in full),/,.,43,/,/,/
C=CCOc1nc(-c2ccccc2Cl)nc2ccccc12,.,63.2,.,.,.,.
CC(C)c1ccc2c(c1)CCC1C(C)(CN)CCCC21C (stereo not given),.,.,.,.,.,.
CCCCOC(=O)n1ccc(C(=O)Nc2ccccc2OC)n1,45,.,.,.,.,.
Cc1nc(C)c(C(=O)N[C@@H](C)Cn2nnc3ccccc32)o1,/,.,/,/,/,/
CS(=O)(=O)c1ccc(Cl)c(NC(=O)COC(=O)CNC(=O)c2ccccc2)c1,.,.,.,.,41.5,.
CCOC(=O)CC1C(=O)NCCN1Cc1cccc(C(F)(F)F)c1 (stereo not given),.,.,.,.,.,40
COc1ccc(-c2nc(-c3cccc(C)c3)no2)cc1OC,.,.,.,.,.,.
CCOC(=O)c1c(NC(=O)CC2SC(N)=NC2=O)sc2c1CCC(C)C2 (stereo not given),.,68.4!,.,.,.,.
COc1cc(C2SCC(=O)N2c2c(C)n(C)n(-c3ccccc3)c2=O)ccc1O (stereo not given),.,.,.,.,42.9,.
SMILES,thrombin 1536,EP2 modulator,PGE2 EP2 inh,FXIIa inh 1536,FXIa inh 1536,KLK5 inh
CC(C)(C)c1ccc(Cn2nnc3c(=O)[nH]c(C4CCN(C(=O)C5CCCCC5)CC4)nc32)cc1,/,71.5,.,/,/,/
CC(=O)c1ccc(N2C(=O)C3C(C2=O)C(C(=O)c2ccc(Cl)cc2)N2CCCC32)cc1 (stereo not given),.,.,.,.,.,41.6
COc1ccc(-c2cc([C@H](O)[C@@H]3CCCCN3)c3ccccc3n2)cc1,/,.,50,/,/,/
CCc1cc2ccccc2nc1SCC(=O)c1ccc(F)cc1,/,.,.,/,/,/
CCCCCC(=O)Nc1ccc2ccccc2c1,.,.,.,.,.,124
Cc1ccc2[nH]c(=O)c(CN(CCCO)C(=S)NC(C)c3ccccc3)cc2c1 (stereo not given),/,.,.,/,/,/

# Source: PubChem
